# TRPML3 ag = agonists of human TRPML3 channel. Q8TDD5. HEK293 TRPML3-YFP, Fluo-8 calcium fluorescence; 100% = the carbachol control signal. activation, % at 3 µM. hit rate 0.29% among 220,000. AID 1448;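 active = activation above its plate's cutoff, the mean activation of the plate's test wells plus 3 SD, cut at about 12% in these data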;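 note: 0% = DMSO only wells and 100% = carbachol wells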
# Target sequence (Q8TDD5 whole entry, looked up): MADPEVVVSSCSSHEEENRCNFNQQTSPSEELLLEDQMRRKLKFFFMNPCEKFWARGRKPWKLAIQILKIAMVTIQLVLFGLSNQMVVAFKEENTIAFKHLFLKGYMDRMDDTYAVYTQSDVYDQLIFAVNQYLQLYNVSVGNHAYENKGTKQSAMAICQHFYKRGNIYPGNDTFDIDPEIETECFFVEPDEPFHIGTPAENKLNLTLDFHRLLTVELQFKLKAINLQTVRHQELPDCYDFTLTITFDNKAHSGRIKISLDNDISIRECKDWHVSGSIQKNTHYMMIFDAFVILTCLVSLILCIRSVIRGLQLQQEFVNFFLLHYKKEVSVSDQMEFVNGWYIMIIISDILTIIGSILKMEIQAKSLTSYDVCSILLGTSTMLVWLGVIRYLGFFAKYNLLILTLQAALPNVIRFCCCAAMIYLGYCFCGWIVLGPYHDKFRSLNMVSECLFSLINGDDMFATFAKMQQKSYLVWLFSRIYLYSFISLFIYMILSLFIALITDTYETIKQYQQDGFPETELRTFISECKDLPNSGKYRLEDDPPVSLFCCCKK
#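 system = HEK293 cells stably carrying human TRPML3-YFP | doses = one concentration, 3 µM nominal, 0.3% DMSO | timing = dye loading 1 h 37 °C then 30 min ambient, 125 s read | detection = Fluo-8 calcium dye fluorescence, ex 470-495, em 515-575 nm | benchmarks = high control carbachol 87 µM, low control DMSO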
# zfTRPN1 agonist = zebrafish TRPN1 (NompC) channel agonism. activation, % at 3 µM. HEK293 zebrafish TRPN1-YFP, Fluo-8 calcium fluorescence; 100% = response to 87 µM carbachol. AID 1424. hit rate 0.18% among 220,000;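 active = activation above its plate's cutoff, the mean activation of test wells on that plate plus 3 SD, cut at about 19% in these data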;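 note: 0% = DMSO alone and 100% = 87 µM carbachol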
#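 Material – zebrafish TRPN1-YFP in HEK293 cells · Doses – 3 µM single point · Schedule – dye 1 h 37 °C plus 30 min RT · Signal – Fluo-8 calcium fluorescence, excitation 470-495 nm, emission 515-575 nm · Read-out – % activation versus carbachol response · Control set – carbachol high, DMSO low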
# OXTR potentiate = potentiators of human oxytocin receptor. P30559. CHO-OTR cells, Fluo-8 calcium fluorescence, potentiator mode; 0% = oxytocin EC15, 100% = EC100. activation, % at 3 µM. hit rate 0.061% among 320,000. AID 2445;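 active = activation above that plate's cutoff, the mean activation of tested compounds plus 3 SD, cut at about 6.6% in these data, passing the limit was not always enough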;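 note: 100% uses oxytocin at 75 nM as the full agonist control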
#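 Assay system: CHO cell line stably expressing human OTR | Also added: Oxytocin at about EC15, sub-maximal agonist stimulus | Times: Compound 6 min at room temperature before oxytocin, 100 s read | Measured by: Fluo-8 intracellular calcium fluorescence, ex 470-495, em 515-575 nm | Controls: EC15 oxytocin alone as 0%, 75 nM oxytocin as 100%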
# V1R ag counter = counter-screen for oxytocin receptor agonists: human V1a receptor agonists; P37288; CHO-V1R cells, Fluo-8 calcium fluorescence, agonist mode; 0% DMSO, 100% 3 nM vasopressin; activation, % at 3 µM; hit rate 0.25% among 320,000; AID 2797;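 active = activation above the mean activation of all tested compounds plus 3 SD, per screening run, cut at about 20% in these data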;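 note: signal is peak over basal fluorescence ratio across a 100 second FLIPR read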
# OXTR agonist = human OXTR agonism; CHO-OTR cells, Fluo-8 calcium fluorescence; normalized: DMSO 0%, oxytocin 100%; activation, % at 3 µM; hit rate 0.32% among 320,000;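 active = activation above the mean of all tested compounds plus 3 SD, cutoff set per screening run, cut at about 20% in these data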;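 note: peak over basal fluorescence ratio from a 100 s FLIPR kinetic read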
# Active calls of the source: *; . = no result shown; + = active, no number. Rows were chosen to be rich in hits. Some 0.55% of all compounds tested hit in one or more screens of this group.
SMILES,TRPML3 ag,zfTRPN1 agonist,OXTR potentiate,V1R ag counter,OXTR agonist
CCOC(=O)C1C(c2ccc3c(c2)OCO3)NC(=O)NC1(O)C(F)(F)F (configuration not stated),0.7,28.3*,-12.4,1.0,1.8
C#Cc1cccc(NC(=O)c2ccc3c(c2)C(=O)N(Cc2cccnc2)C3=O)c1,.,.,-15.1,13.9,9.1
Cn1cccc1/C=N/n1c(-c2ccco2)n[nH]c1=S,6.8,2.4,0.3,-0.9,-0.1
CC(NC(=O)Nc1nnc(C(F)(F)F)s1)(C(F)(F)F)C(F)(F)F,21.2*,25.8*,-10.5,9.0,13.7
CC[n+]1c(/C=C/c2c[nH]c3ccccc23)ccc2cc(C)ccc21,9.7,30.3*,.,.,.
Cc1ccc(CN2C(=O)N/C(=C\c3ccc(N4CCOCC4)cc3)C2=O)cc1,0.8,-0.7,-8.4,0.2,0.0
CC[n+]1c(/C=C/N(C)c2ccccc2)oc2ccc(Cl)cc21,0.4,0.5,2.4,6.4,0.7
NC(=O)c1ccccc1NC(=O)c1ccccc1Cl,0.5,-0.5,0.0,-0.1,1.2
CC(C)(C)NCC(O)COc1c(F)cc(Br)cc1F (configuration not stated),0.7,0.0,0.8,1.3,2.8
CCCn1cnc2scc(-c3ccc(C)c(C)c3)c2c1=O,.,.,1.7,-1.5,-2.1
COc1ccc(/C=C2\CCCc3c2nc2ccccc2c3C(=O)O)cc1OC,19.3*,40.2*,-9.3,14.2,1.6
N=c1n(Cc2ccccc2)c2ccccc2n1CC(O)COc1ccccc1 (configuration not stated),-0.1,1.4,-5.2,6.9,9.1
Cc1cccc(C(=O)NC(=S)NNC(=O)c2ccc(Cl)cc2)c1,44.3*,102.3*,-12.1,112.5*,98.2*
Oc1ccc(Cl)cc1CNCc1ccc(Cl)cc1,.,.,-9.9,3.9,14.5
Cc1ccc(NC(=O)Cn2c(=O)cnc3ccccc32)cc1S(=O)(=O)N1CCOCC1,.,.,-5.8,3.9,1.6
COC(=O)c1cccc(NC(=O)Nc2ccc(Cl)c(Cl)c2)c1,6.6,19.5*,-13.0,11.2,16.6
N=C1/C(=C/c2coc3ccccc3c2=O)C(=O)N=C2SC(c3ccco3)=NN12,6.4,15.4,2.4,4.9,10.9
COc1ccc2noc3c2c1C(=O)c1ccccc1-3,.,.,-8.8,221.2*,168.8*
COC(=O)c1sc(NC(=O)CCCn2nc([N+](=O)[O-])cc2C)c(C(=O)OC)c1C,1.9,-0.2,-4.9,1.3,0.7
O=C1c2cccc3c(O)ccc(c23)C(=O)N1Cc1ccco1,37.7*,79.2*,.,.,.
CN(C)S(=O)(=O)c1ccc2c(c1)/C(=C/c1cc3c([nH]1)CCCC3)C(=O)N2,.,.,-12.2,24.6*,34.7*
COc1ccc(C2C=C(c3cccs3)Nc3nc(CCCO)nn32)cc1 (configuration not stated),1.2,3.4,-3.5,51.0*,47.5*
CCN(CC)c1ccc2cc(C(N)=O)c(=N)oc2c1,0.8,0.5,-12.4,0.8,0.8
O=C(c1ccc2ccccc2n1)N1CCN(S(=O)(=O)c2ccccc2)CC1,.,.,-2.8,2.5,1.7
Cc1ccc(S(=O)(=O)Nc2cccc(C(=O)NC3CCN(Cc4ccccc4)CC3)c2)cc1F,.,.,-17.6,2.0,1.9
SMILES,TRPML3 ag,zfTRPN1 agonist,OXTR potentiate,V1R ag counter,OXTR agonist
CN1CCc2c(n(CC(O)CNCc3ccccc3)c3ccccc23)C1=O (configuration not stated),0.7,-0.6,-6.4,0.0,-0.3
N#Cc1c(-c2ccccc2Cl)cc(C2CC2)nc1N,-0.6,-1.0,-8.1,30.3*,35.7*
CCCC1=NN2C(=N)/C(=C\c3cc(C)n(Cc4ccccc4)c3C)C(=O)N=C2S1,0.3,3.5,-18.1,43.4*,48.1*
CCCC1(c2ccccc2)NC(=O)N(CC(=O)NCc2ccc(C)cc2)C1=O (configuration not stated),.,.,-19.1,0.8,0.2
COc1ccccc1CC(=O)Nc1ccc([N+](=O)[O-])cc1O,5.7,20.9*,-15.6,10.3,14.9
CN(CCOc1ccc(Cl)cc1)C(=O)c1cc(S(=O)(=O)N2CCOCC2)ccc1N1CCCC1,.,.,-8.6,3.3,0.3
Cc1nnc(NC(=O)c2sc3nc(-c4cccs4)cc(C(F)(F)F)c3c2N)s1,2.7,6.9,-13.2,43.6*,98.3*
Cc1cccc(N2C(=O)c3cccc4c(N)ccc(c34)C2=O)c1,.,.,-26.7,139.4*,171.9*
Cc1ccc(NS(=O)(=O)c2ccc(C(=O)NC3CCN(Cc4ccccc4)CC3)cc2)cc1,.,.,-10.1,20.8*,21.5*
COc1ccccc1N1CCN(C(C)C(=O)N2CC(C)OC(C)C2)CC1 (configuration not stated),0.7,0.6,1.8,0.0,-0.2
CC(C(=O)Nc1cccc(Br)c1)c1ccc([N+](=O)[O-])cc1 (configuration not stated),1.2,1.4,-10.8,8.9,4.9
Cc1ccccc1CNC(=O)c1ccc2nc(N3CCOCC3)sc2c1,.,.,-3.3,1.9,0.4
Cc1ccc(C)c(NC(=O)c2ccccc2NS(=O)(=O)c2cc([N+](=O)[O-])ccc2C)c1,17.9*,26.6*,-15.2,8.3,10.1
N#C/C(=C/c1ccc(-c2ccc(S(N)(=O)=O)cc2)o1)c1nc2ccccc2s1,13.7*,12.9,-9.6,50.7*,37.9*
CC(OC(=O)c1n[nH]c2ccccc12)C(=O)NC1CCCCC1C (configuration not stated),.,.,-6.8,-0.3,-1.5
CSCCC(NC(=O)c1ccco1)C(=O)OC(C)C(=O)NC(=O)NC1CCCCC1 (configuration not stated),61.9*,120.8*,-14.7,6.0,2.0
CN(C1CCCCC1)S(=O)(=O)c1cn(C)c(=O)n(C)c1=O,.,.,-10.3,-0.1,-0.2
C/C=C(/C)C(=O)OC1CC(C)(C)C[C@H]2C3=CC[C@@H]4[C@@]5(C)CCC(O[C@@H]6O[C@@H](C(=O)O)[C@@H](O)C(O[C@@H]7OC[C@H](O)[C@@H](O)[C@@H]7O[C@@H]7OC(CO)C(O)[C@@H](O)[C@@H]7O)C6O[C@@H]6OC(CO)C(O)C(O)C6O)[C@@](C)(CO)[C@@H]5CC[C@]4(C)[C@]3(C)CC(O)[C@@]12CO (some centres not stated),.,.,-12.2,22.4*,44.3*
CCOc1ccc(S(=O)(=O)Nc2ccc(C(=O)N3CC(C)OC(C)C3)cc2)cc1 (configuration not stated),.,.,-18.1,27.3*,34.5*
Cc1ccc(S(=O)(=O)N(CC(=O)Nc2cccnc2)c2ccccc2C)cc1,.,.,-13.3,3.1,0.7
CCc1cc(C)cc(OCCOc2ccccc2/C=N/NC(C)=O)c1,.,.,4.6,0.2,-1.3
COc1ccc(NS(=O)(=O)c2ccc(C(=O)N3CCC(C)CC3)cc2)cc1,.,.,-13.1,24.4*,39.5*
CS(=O)(=O)Nc1ccc(C(=O)NCc2ccccn2)cc1,0.8,0.2,-1.6,0.1,0.3
O=C(NNC(=O)C12CC3CC(CC(C3)C1)C2)c1ccccc1O,.,.,-3.5,-0.3,0.5
CCN(C1CCCCC1)S(=O)(=O)c1ccc(-n2cnnn2)c(C)c1,.,.,-12.5,1.3,0.6
O=C(Nc1ccccc1C(=O)Nc1nnc(C(F)(F)F)s1)c1ccccc1Cl,13.2*,23.0*,-14.3,11.7,9.9

# Compound activity: PubChem BioAssay, The Scripps Research Institute Molecular Screening Center
